Data: ChEMBL document CHEMBL1127651, “Molecular requirements for the inhibition of the tetracycline antiport protein and the effect of potent inhibitors on the growth of tetracycline-resistant bacteria” (J Med Chem, 1994)
Converted amounts (≈) assume the structure as drawn. The source made the active and inactive calls. The calls are words filed in the database; no cut-off is given here.

How the values were obtained:
Escherichia coli [1] = test: Minimum inhibitory activity against tetracycline-susceptible Escherichia coli strain ML308-225; type: functional
Procedure, shortened: (§1)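 Broth dilution MIC in Luria broth. Two-fold dilutions from a 10 mg/mL stock in H₂O or 1:1 H₂O/MeOH, test range 200–0.030 µg/mL, incubated 18–20 h at 37 °C. MIC = lowest amount inhibiting growth.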

Escherichia coli [2] = test: Minimum inhibitory activity against tetracycline-susceptible Escherichia coli strain ML308-225 (Tet A on plasmid pIP15); type: functional
Procedure, shortened: (§2)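 Inoculum about 10⁶ cfu/mL into two-fold dilutions from 200 to 0.030 µg/mL, made from a 10 mg/mL stock in H₂O or 1:1 H₂O/MeOH. Incubated 18–20 h at 37 °C; MIC = amount inhibiting growth.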

Escherichia coli [3] = test: Minimum inhibitory activity against tetracycline-susceptible Escherichia coli strain ML308-225 (Tet B on plasmid R222); type: functional; procedure, shortened: as §2
Escherichia coli [4] = test: Minimum inhibitory activity against tetracycline-susceptible Escherichia coli strain ML308-225 (Tet B on plasmid R222) in combination with doxycycline; No effect; type: functional, organism-based
Escherichia coli [5] = test: Minimum inhibitory activity against tetracycline-susceptible Escherichia coli strain D31m4; type: functional; procedure, shortened: as §1
Enterococcus faecalis [6] = test: Minimum inhibitory activity against tetracycline-susceptible Enterococcus faecalis strain ATCC 9790; type: functional; procedure, shortened: as §1
Staphylococcus aureus [7] = test: Minimum inhibitory activity against tetracycline-susceptible Staphylococcus aureus strain RN450 (Tet K on plasmid pT181); type: functional; procedure, shortened: as §2
Staphylococcus aureus [8] = test: Minimum inhibitory activity against tetracycline-susceptible Staphylococcus aureus strain RN450; type: functional; procedure, shortened: as §1
Enterococcus faecalis [9] = test: Minimum inhibitory activity against tetracycline-susceptible Enterococcus faecalis strain ATCC 9790 (Tet L on plasmid MV158); type: functional; conditions: in the assay text read “tetracycline-resistant” for “tetracycline-susceptible”; procedure, shortened: as §2
Escherichia coli [10] = test: Minimum inhibitory activity against tetracycline-susceptible Escherichia coli strain D31m4 (Tet B on plasmid pHCMI); type: functional; conditions: in the assay text read “tetracycline-resistant” for “tetracycline-susceptible”; procedure, shortened: as §2
Escherichia coli [11] = test: (§3) Inhibitory activity against tetracycline uptake in everted membrane vesicles derived from Tc-resistant Escherichia coli bearing class B tetracycline resistance efflux protein (Tet); type: functional
Procedure, shortened: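 Everted inner membrane vesicles from E. coli D1-209 carrying plasmid R222 (class B Tc determinant on Tn10), energized with Li lactate; test compound added together with [³H]Tc. Accumulated [³H]Tc read at 2.5 min after energization, compared with uptake without analogue; CCCP-deenergized vesicles served as the negative control. IC50 = concentration giving 50% inhibition of uptake. Separately screened for disruption of the pH gradient by acridine orange fluorescence in vesicles from isogenic Tc-susceptible cells.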

Escherichia coli [12] = test: Growth inhibitory activity against tetracycline-resistant ML308-225 bacterial strain of Escherichia coli; type: functional, organism-based
Procedure, shortened: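 MIC by two-fold broth dilution in Luria broth from a 10 mg/mL stock, test range 200 to 0.030 µg/mL. Compounds dissolved in H2O or 1:1 H2O/MeOH. Inoculum about 10⁶ cfu/mL. Incubated 18–20 h at 37 °C. MIC taken as the lowest amount that inhibited growth.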

Escherichia coli [13] = test: as §3; type: functional; remark: listed apart in the source
Procedure, shortened: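 Everted inner-membrane vesicles from E. coli D1-209 carrying plasmid R222 (class B Tet on Tn10). Vesicles energized with Li lactate and given [³H]Tc together with the analogue. Accumulation read at 2.5 min against uptake without analogue. CCCP-deenergized vesicles served as negative control. IC50 is the concentration giving 50% inhibition of [³H]Tc uptake.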

Escherichia coli [14] = test: Minimum inhibitory activity against tetracycline-susceptible Escherichia coli strain ML308-225 (Tet B on plasmid R222) in combination with doxycycline; no effect; type: functional, organism-based

## CCCSC[C@H]1c2cccc(O)c2C(=O)C2=C(O)[C@]3(O)C(O)=C(C(N)=O)C(=O)[C@@H](N(C)C)C3[C@@H](O)C21 (stereo partly specified)
Escherichia coli [1]
  MIC: 40 µg/mL (≈ 77.1 µM)
Escherichia coli [2]
  MIC: > 50 µg/mL
Escherichia coli [3]
  MIC: > 50 µg/mL
Escherichia coli [4]
  MIC: inactive
Escherichia coli [5]
  MIC: 10 µg/mL (≈ 19.3 µM)
Enterococcus faecalis [6]
  MIC: 1.25 µg/mL (≈ 2.41 µM)
Staphylococcus aureus [7]
  MIC: 12.5 µg/mL (≈ 24.1 µM)
Staphylococcus aureus [8]
  MIC: 0.6 µg/mL (≈ 1.16 µM)
Enterococcus faecalis [9]
  MIC: 1.56 µg/mL (≈ 3.01 µM)
Escherichia coli [10]
  MIC: 12.5 µg/mL (≈ 24.1 µM)

## CN(C)[C@@H]1C(=O)C(C(N)=O)=C(O)[C@@]2(O)C(O)=C3C(=O)c4c(O)cccc4[C@H](CSCCCCl)C3[C@H](O)C12 (stereo partly specified)
Escherichia coli [1]
  MIC: 10 µg/mL (≈ 18.1 µM)
Escherichia coli [2]
  MIC: 50 µg/mL (≈ 90.4 µM)
Escherichia coli [3]
  MIC: > 50 µg/mL
Escherichia coli [4]
  MIC: inactive
Escherichia coli [5]
  MIC: 2.5 µg/mL (≈ 4.52 µM)
Enterococcus faecalis [6]
  MIC: 0.6 µg/mL (≈ 1.08 µM)
Staphylococcus aureus [7]
  MIC: 6.25 µg/mL (≈ 11.3 µM)
Staphylococcus aureus [8]
  MIC: 0.6 µg/mL (≈ 1.08 µM)
Escherichia coli [11]
  IC50: 0.6 µM
Enterococcus faecalis [9]
  MIC: 1.56 µg/mL (≈ 2.82 µM)
Escherichia coli [10]
  MIC: 6.25 µg/mL (≈ 11.3 µM)

## CN(C)c1ccc(O)c2c1CC1CC3[C@H](N(C)C)C(=O)C(C(N)=O)=C(O)[C@@]3(O)C(O)=C1C2=O (stereo partly specified)
Escherichia coli [11]
  IC50: 2.3 µM

## COc1cccc2c1C(=O)c1c(O)c3c(c(O)c1C2=O)C[C@@](O)(C(=O)CO)C[C@@H]3O[C@H]1C[C@H](N)[C@H](O)[C@H](C)O1 [DOXORUBICIN]
Escherichia coli [11]
  IC50: > 75 µM

## CC(=O)OC1=CC[C@H]2CC3C(=C(O)c4c(O)cccc4C3O[Si](C)(C)C(C)(C)C)C(=O)[C@H]2C1 (stereo partly specified)
Escherichia coli [11]
  IC50: > 150 µM

## C[C@H]1c2cccc(O)c2C(=O)C2=C(O)[C@]3(O)C(=O)C(C(N)=O)=C(O)[C@@H](N(C)C)[C@@H]3[C@@H](O)[C@@H]21.O [DOXYCYCLINE]
Escherichia coli [12]
  IC50: 9.2 µM
Escherichia coli [2]
  MIC: 50 µg/mL
Escherichia coli [3]
  MIC: > 50 µg/mL
Escherichia coli [5]
  MIC: 0.5 µg/mL
Enterococcus faecalis [6]
  MIC: 0.25 µg/mL
Staphylococcus aureus [7]
  MIC: 12.5 µg/mL
Staphylococcus aureus [8]
  MIC: 0.25 µg/mL
Escherichia coli [13]
  MIC: 0.5 µg/mL
Escherichia coli [11]
  IC50: > 75 µM
Enterococcus faecalis [9]
  MIC: 6.25 µg/mL
Escherichia coli [10]
  MIC: 12.5 µg/mL

## CN(C)[C@@H]1C(=O)C(C(N)=O)=C(O)[C@@]2(O)C(O)=C3C(=O)c4c(O)cccc4[C@H](C[S+]([O-])c4ccccc4)C3CC12 (stereo partly specified)
Escherichia coli [11]
  IC50: 0.7 µM

## CN(C)[C@@H]1C(=O)C(C(N)=O)=C(O)[C@@]2(O)C(O)=C3C(=O)c4c(O)cccc4SC3CC12 (stereo partly specified)
Escherichia coli [11]
  IC50: 4.6 µM

## COC(=O)c1c(O)cccc1CC1CC(=O)[C@@]2(O)C(O)=C(C(N)=O)C(=O)[C@@H](N(C)C)C2C1 (stereo partly specified)
Escherichia coli [11]
  IC50: > 75 µM

## CN(C)[C@@H]1C(=O)C(C(N)=O)=C(O)[C@@]2(O)C(O)=C3C(=O)c4c(ccc([N+](=O)[O-])c4O)CC3CC12 (stereo partly specified)
Escherichia coli [11]
  IC50: 12.3 µM

## O=C(O)CC1CC(=O)c2c(O)ccc(Cl)c2S1 (stereo unspecified)
Escherichia coli [11]
  IC50: > 150 µM

## CN(C)c1ccc2c(c1O)C(=O)C1=C(O)[C@]3(O)C(O)=C(C(N)=O)C(=O)[C@@H](N(C)C)C3CC1C2 (stereo partly specified)
Escherichia coli [11]
  IC50: 15.4 µM

## CC1CC(=O)C2=C(O)c3c(O)ccc(O)c3CC2C1 (stereo unspecified)
Escherichia coli [11]
  IC50: > 130 µM

## O=C1c2ccc(O)c(O)c2C(=O)c2c(O)ccc(O)c21 [QUINALIZARIN]
Escherichia coli [11]
  IC50: > 150 µM

## C=C1c2cccc(O)c2C(=O)C2(Cl)C(=O)[C@]3(O)C(O)=C(C(N)=O)C(=O)[C@@H](N(C)C)C3CC12 (stereo partly specified)
Escherichia coli [11]
  IC50: > 75 µM

## O=CCC1CC(=O)c2c(O)cccc2S1 (stereo unspecified)
Escherichia coli [11]
  IC50: > 75 µM

## COC(C(=O)[C@@H](O)C(C)O)C1Cc2cc3cc(O)c(C)c(O)c3c(O)c2C(=O)C1O (stereo partly specified)
Escherichia coli [11]
  IC50: > 100 µM

## CC(=O)Oc1cccc2c1C(=O)C1=C(O)[C@]3(OC(C)=O)C(O)=C(C(N)=O)C(=O)[C@@H](N(C)C)C3CC1[C@]2(C)O (stereo partly specified)
Escherichia coli [11]
  IC50: > 75 µM

## COc1cc(O)c2c(c1)C(=O)c1cc3c(c(O)c1C2=O)C(OC1OC(C)C(OC)C(O)C1OC)C(OC)C(C)(O)C3=O (stereo unspecified)
Escherichia coli [11]
  IC50: > 75 µM

## COC(C(=O)[C@@H](O)[C@@H](C)O)C1Cc2cc3cc(O)cc(O)c3c(O)c2C(=O)C1O (stereo partly specified)
Escherichia coli [11]
  IC50: > 100 µM

## CC(=O)C1CCC2C(=O)C3=C(O)c4c(O)ccc(O)c4CC3CC2C1 (stereo unspecified)
Escherichia coli [11]
  IC50: > 75 µM

## COc1cc(O)c2c(c1)C(=O)c1cc3c(c(O)c1C2=O)C(OC1OC(C)C(O)C(O)C1OC)C(OC)C(C)(O)C3=O (stereo unspecified)
Escherichia coli [11]
  IC50: > 75 µM

## Cc1cc(O)c2c(c1O)C(=O)c1cc(O)cc(O)c1C2=O [CATENARIN]
Escherichia coli [11]
  IC50: > 150 µM

## COC(=O)C12Oc3ccc(-c4ccc5c(c4O)C(O)=C4C(=O)CC(C)C(O)C4(C(=O)OC)O5)c(O)c3C(O)=C1C(=O)CC(C)C2O (stereo unspecified)
Escherichia coli [11]
  IC50: > 75 µM

## COc1ccc(Cl)c2c1C(=O)CC(CC(=O)O)S2 (stereo unspecified)
Escherichia coli [11]
  IC50: > 150 µM

## CC(=O)SC[C@H]1c2cccc(O)c2C(=O)C2=C(O)[C@]3(O)C(O)=C(C(N)=O)C(=O)[C@@H](N(C)C)C3[C@@H](O)C21 (stereo partly specified)
Escherichia coli [11]
  IC50: 4.6 µM

## CN(C)[C@@H]1C(=O)C(C(N)=O)=C(O)[C@@]2(O)C(O)=C3C(=O)c4c(O)cccc4[C@H](CS)C3[C@H](O)C12 (stereo partly specified)
Escherichia coli [11]
  IC50: 4.6 µM

## O=CCC1CC(=O)c2c(O)ccc(Cl)c2S1 (stereo unspecified)
Escherichia coli [11]
  IC50: > 75 µM

## CN(C)[C@@H]1C(=O)C(C(N)=O)=C(O)[C@@]2(O)C(=O)C3(F)C(=O)c4c(O)cccc4CC3CC12 (stereo partly specified)
Escherichia coli [11]
  IC50: > 75 µM

## CN(C)[C@@H]1C(=O)C(C(N)=O)=C(O)[C@@]2(O)C(O)=C3C(=O)c4c(O)cccc4[C@H](CSCCC(=O)O)C3CC12 (stereo partly specified)
Escherichia coli [14]
  MIC: inactive
Escherichia coli [1]
  MIC: > 40 µg/mL
Escherichia coli [2]
  MIC: > 50 µg/mL
Escherichia coli [3]
  MIC: > 50 µg/mL
Escherichia coli [5]
  MIC: 20 µg/mL (≈ 37.6 µM)
Enterococcus faecalis [6]
  MIC: 10 µg/mL (≈ 18.8 µM)
Staphylococcus aureus [7]
  MIC: 12.5 µg/mL (≈ 23.5 µM)
Staphylococcus aureus [8]
  MIC: 2.5 µg/mL (≈ 4.69 µM)
Enterococcus faecalis [9]
  MIC: 3.12 µg/mL (≈ 5.86 µM)
Escherichia coli [10]
  MIC: > 50 µg/mL

## CC(=O)OC1=C(Sc2ccccc2)C[C@H]2Cc3cc4cccc(O)c4c(O)c3C(=O)[C@H]2C1
Escherichia coli [11]
  IC50: > 150 µM

## CN(C)[C@@H]1C(=O)C(C(N)=O)=C(O)[C@@]2(O)C(=O)C3C(=O)c4c(O)ccc(Cl)c4[C@@](C)(O)C3CC12 (stereo partly specified)
Escherichia coli [11]
  IC50: > 75 µM

## COc1cc(O)c2c(c1Cl)CC1CC3[C@H](N(C)C)C(=O)C(C(N)=O)=C(O)[C@@]3(O)C(O)=C1C2=O (stereo partly specified)
Escherichia coli [11]
  IC50: 19.5 µM
